Source: PubChem BioAssay
In the library only some 1.5% were active in any assay of this set; here they are far more common.
APJ ag – agonists of human apelin receptor APJ, primary screen, CHO-K1 cells, PathHunter beta-arrestin, luminescence; actives 0.11% (n = 330,000); P35414; activation, % at 20 µM; 0% DMSO wells, 100% apelin;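 active = activation more than six SD over the plate average, tested at 20 µM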;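 also: 0% = DMSO alone and 100% = apelin-13 at 10 nM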
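Assay system – PathHunter CHO-K1 APJ (AGTRL-1) beta-arrestin reporter cells · Compound – one dose, 20 µM compound, 1% DMSO · Timing – compound 90 min 25 °C, reagent 1 h · Measured by – luminescence from split beta-galactosidase complementation, Galacton Star/Emerald II substrate · Measure – beta-arrestin recruitment to APJ as agonist activity, luminescent signal · Benchmarks – DMSO vs Apelin-13 10 nM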
CXCR6 inh – CXCR6 receptor inhibitors, primary screen, cell-based, beta-arrestin, luminescence, CHO-K1 PathHunter, 1536-well. C-X-C chemokine receptor type 6 (Homo sapiens), O00574. inhibition, % at 20 µM. actives 0.36% (n = 360,000). AID 602244, 2012; in the data active = inhibition above about 34%, passing the limit was not always enough;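 also: antagonist mode with CXCL16 agonist at 10 nM final; 0% = 10 nM CXCL16 with DMSO and 100% = unstimulated wells without agonist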
EBI2 antag – EBI2 receptor antagonists, beta-arrestin recruitment, primary screen, cell-based, luminescence, 7a,25-OHC stimulation, uHTS. 7a,25-OHC stimulated. G-protein coupled receptor 183 (Homo sapiens), P32249. actives 0.81% (n = 360,000). inhibition, % at 5 µM; in the data active = inhibition above about 38%;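 also: enzyme fragment complementation signal reports receptor beta-arrestin coupling in cells; 0% = agonist plus DMSO wells and 100% = wells without agonist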
Target sequence (P32249 whole entry, looked up, the tested form may be a part): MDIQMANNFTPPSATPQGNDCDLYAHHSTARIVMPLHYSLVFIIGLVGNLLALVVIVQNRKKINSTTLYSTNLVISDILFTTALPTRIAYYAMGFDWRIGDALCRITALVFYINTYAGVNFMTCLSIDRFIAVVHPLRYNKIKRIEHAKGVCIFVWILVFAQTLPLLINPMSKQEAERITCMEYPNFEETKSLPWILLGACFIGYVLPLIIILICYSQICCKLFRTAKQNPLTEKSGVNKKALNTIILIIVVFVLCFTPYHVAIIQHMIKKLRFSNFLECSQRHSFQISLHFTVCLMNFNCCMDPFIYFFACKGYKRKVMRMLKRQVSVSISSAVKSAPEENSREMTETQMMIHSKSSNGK
APJ antagonist – antagonists of human apelin receptor APJ, primary screen, CHO-K1 cells, beta-arrestin complementation, luminescence. P35414. inhibition, % at 20 µM. actives 0.32% (n = 330,000). AID 2521, 2010;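 active = inhibition above about 40% at 20 µM, limit read from the data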;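 also: cells challenged with 10 nM apelin-13 agonist together with compound; plate controls were apelin-13 plus DMSO wells for no effect and DMSO wells lacking apelin-13 for full effect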
CCR6 antag – CCR6 receptor antagonists, primary screen, cell-based, CHO-K1, luminescence, beta-arrestin, uHTS. CHO-K1 CCR6 PathHunter beta-arrestin, CCL20-stimulated. C-C chemokine receptor type 6 (Homo sapiens), P51684. actives 0.49% (n = 340,000). inhibition, % at 20 µM. AID 493098, 2011;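 active = compounds whose inhibition of the agonist-driven luminescence signal at 20 µM reaches about 50%, limit read from the data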;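 also: cells stimulated with CCL20 at 14 nM final; plate controls were DMSO with CCL20 for no effect and DMSO without agonist for full effect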
Active calls of the source: *; / = no result shown.

SMILES	APJ ag	CXCR6 inh	EBI2 antag	APJ antagonist	CCR6 antag
COc1ccc(CCN2C(=O)CCC2(C)c2nnnn2-c2c(C)cccc2C)cc1OC (configuration not stated)	/	3	2	/	/
CC1(c2nc3ccccc3[nH]2)CCCC2=Nc3ccccc3CN21 (configuration not stated)	/	-4	-9	/	/
CCN1C(=O)/C(=C/C=C2\N(CC)c3cc(S(=O)(=O)N(C)C)ccc3N2c2ccccc2)SC1=S	-5	52*	34	27	67*
C=C(CN(C)C)C(=O)c1cc(C)ccc1C	/	96*	2	/	108*
S=C(NNc1ccc2ccccc2c1)NC1CCCCC1	-8	21	45*	40	54*
O=[N+]([O-])c1ccc(Sc2cccc3cccnc23)cc1	-3	0	4	-4	-8
Clc1ccc(N=c2ssnc2Cl)nc1	0	-2	85*	12	17
O=C1/C(=C\c2ccc(O)cc2)SC(=S)N1Cc1ccccc1	-8	17	17	20	51*
COc1cc(/C=C2\CC/C(=C\c3cc(OC)c(O)c(OC)c3)C2=O)cc(OC)c1O	-3	42*	23	-6	55*
O=C1/C(=C\c2cccc([N+](=O)[O-])c2O)SC(=S)N1Cc1ccccc1	/	46*	8	/	64*
O=[N+]([O-])c1cccc(/C=N/n2c(COc3ccccc3)n[nH]c2=S)c1	-3	2	17	11	22
O=C(Nc1ccc2c(c1)OCO2)c1ccc2nc([C@@H]3O[C@H](CO)[C@H](O)[C@H](O)[C@H]3O)[nH]c2c1	/	4	-12	/	/
COc1cc(/C=C2\SC(N3CCC(C)CC3)=NC2=O)ccc1O	-4	0	40*	15	12
O=[N+]([O-])c1c(Nc2ccccc2O)cc(Cl)c2nonc12	-5	107*	61*	93*	106*
C#CC(=O)N(c1cccc(OC)c1)C(C(=O)NC1CCCC1)c1cccs1 (configuration not stated)	1	18	53*	5	26
N#C/C(=C\C1=C(N2CCOCC2)C(=C\c2ccc(Cl)cc2)/CC1)C(=O)Nc1ccccc1F	/	11	14	/	31
COCCN=c1scc(-c2cccs2)n1/N=C(\C)c1ccco1	-3	3	-1	9	17
CC1(C(=O)NS(=O)(=O)c2cccs2)CCN1C(=O)c1ccccc1 (configuration not stated)	/	-5	-11	/	/
COc1cc(-c2cnc3c(NC=O)cc(-c4ccsc4)cn23)cc(OC)c1OC	/	-2	2	/	/
C[C@H](NC(=O)COc1ccccc1)C(=O)OCC(=O)c1cc2ccccc2o1	/	48*	22	/	76*
O=C(CSC1=Nc2ccccc2C2CC=NN12)Nc1ccc2c(c1)OCO2 (configuration not stated)	/	29	5	/	54*
Nc1ccc(S(=O)(=O)Nc2nccs2)cc1N=Nc1ccccc1[N+](=O)[O-]	/	8	-8	/	23
Cc1ccc(Nc2c([N+](=O)[O-])ccc3c2=NC2(CCCCC2)N=3)cc1	4	5	62*	-46	31
Cc1ccccc1C(=O)NC(=S)Nc1ccc(Oc2ccc(Cl)cc2)cc1	-6	25	22	36	53*
O=C(C[C@@H]1C/C=C\CC[C@@H](Cc2ccc(F)cc2)C(=O)OC[C@@H](Cc2ccccc2)NC1=O)NCCO	-1	1	5	5	2
SMILES	APJ ag	CXCR6 inh	EBI2 antag	APJ antagonist	CCR6 antag
O=S(=O)(c1ccc(Cl)cc1)N1CCCC(c2nc(-c3ccc(F)cc3)no2)C1 (configuration not stated)	-3	-4	24	9	19
Cc1ccc(CNc2oc(COc3ccccc3Cl)nc2C#N)cc1	2	6	47*	-10	5
CCOC(=O)c1c(N)sc(N)c1C(=O)OCC	-12	17	12	61*	23
COc1ccc2c(c1)sc1nc(-c3ccccc3)cn12	3	-30	40*	-11	1
CCOc1ccc(NC(=S)Nc2ccc3nsnc3c2)cc1	-3	-3	53*	-3	21
COc1ccc(-c2sc(Nc3ccccc3)n[n+]2-c2ccccc2)cc1Br	-3	6	18	-42	16
O=S(=O)(c1ccc(Cl)cc1)N1CCN(Cc2ccc(O)c3ncccc23)CC1	1	-2	27	0	-13
C(=C\c1sc(Nc2ccccc2)n[n+]1-c1ccccc1)/c1ccccc1	/	26	-4	/	66*
CC(=O)N1CCN(c2nnc(-c3ccc(C)cc3)c3ccccc23)CC1	0	-6	1	2	9
CCN(CC)c1ccc2cc(C(=O)NNC(=O)c3ccc(S(=O)(=O)N4CCCCC4)cc3)c(=O)oc2c1	/	19	2	/	69*
COc1cccc(NC(=O)C2(C)CCN2C(=O)C2CCCCC2)c1 (configuration not stated)	/	-7	11	/	/
O=C(Cn1cnc2c(OCc3ccccc3)ncnc21)NCCc1c[nH]c2ccccc12	-3	7	6	-7	11
Cn1c(N)c(C#N)c(-c2ccccc2)c(C#N)c1=O	/	4	4	/	/
CCS(=O)(=O)N1CCN(C(=O)COc2ccc(-c3ccccc3)cc2)CC1	-4	-4	20	-4	-6
CCC(=O)Nc1ccc2c(c1)OC[C@@H](C)N(Cc1cccc(F)c1)C[C@@H](C)[C@@H](OC)CN(C)C2=O	/	/	-1	/	/
CCOC(=O)C1CCCN(C(=O)c2cccnc2Oc2ccccc2)CC1 (configuration not stated)	/	-4	-13	/	/
CCOc1ccc(N2C(=O)CC(Sc3nnnn3-c3ccccc3)C2=O)cc1 (configuration not stated)	/	52*	-1	/	/
Cn1c(=O)c(Nc2ccc(O)cc2)c2c3c(cccc31)C(=O)c1ccccc1-2	-3	29	15	10	54*
COCC(=O)N[C@H]1C=C[C@@H](CC(=O)OC)O[C@@H]1CO	/	/	-1	/	/
Cc1ccc(C(CCN(Cc2ccccc2)C(=O)c2ccco2)c2ccco2)cc1 (configuration not stated)	-1	16	-1	0	52*
CCOC(=O)CSC1=NC(=O)/C(=C/c2ccc(OC)cc2)S1	5	39	6	-1	54*
COc1cc2c(cc1OC)C(c1ccc(-c3ccc(Cl)c(Cl)c3)o1)=NCC2	-1	-9	66*	8	10
O=C(CCn1cnc2ccccc2c1=O)Nc1nc(-c2ccc(Br)cc2)cs1	23*	0	-49	6	0
CCOC(=O)/C(=C\c1cccnc1)C(=O)c1cc(C(C)=O)c(Nc2ccccc2)s1	-5	93*	81*	69*	100*
CC(C)(C)n1nnnc1C(c1cc2ccccc2o1)N1CCOCC1 (configuration not stated)	/	2	-1	/	/
COc1ccc2sc(-c3ccccc3OC)c(-c3ccc(OCCN(C)C)cc3)c2c1	/	-3	-2	/	52*
CC1(Oc2ccccc2)CCN(Cc2csc3ccccc23)C1 (configuration not stated)	/	-1	13	/	/
